Format in all cases: protein assay
In series [1] the target is T1, Alpha-1,2-mannosidase (BT_2199) (Bacteroides thetaiotaomicron, UniProt Q8A5N9).
T1 sequence (Q8A5N9 whole entry): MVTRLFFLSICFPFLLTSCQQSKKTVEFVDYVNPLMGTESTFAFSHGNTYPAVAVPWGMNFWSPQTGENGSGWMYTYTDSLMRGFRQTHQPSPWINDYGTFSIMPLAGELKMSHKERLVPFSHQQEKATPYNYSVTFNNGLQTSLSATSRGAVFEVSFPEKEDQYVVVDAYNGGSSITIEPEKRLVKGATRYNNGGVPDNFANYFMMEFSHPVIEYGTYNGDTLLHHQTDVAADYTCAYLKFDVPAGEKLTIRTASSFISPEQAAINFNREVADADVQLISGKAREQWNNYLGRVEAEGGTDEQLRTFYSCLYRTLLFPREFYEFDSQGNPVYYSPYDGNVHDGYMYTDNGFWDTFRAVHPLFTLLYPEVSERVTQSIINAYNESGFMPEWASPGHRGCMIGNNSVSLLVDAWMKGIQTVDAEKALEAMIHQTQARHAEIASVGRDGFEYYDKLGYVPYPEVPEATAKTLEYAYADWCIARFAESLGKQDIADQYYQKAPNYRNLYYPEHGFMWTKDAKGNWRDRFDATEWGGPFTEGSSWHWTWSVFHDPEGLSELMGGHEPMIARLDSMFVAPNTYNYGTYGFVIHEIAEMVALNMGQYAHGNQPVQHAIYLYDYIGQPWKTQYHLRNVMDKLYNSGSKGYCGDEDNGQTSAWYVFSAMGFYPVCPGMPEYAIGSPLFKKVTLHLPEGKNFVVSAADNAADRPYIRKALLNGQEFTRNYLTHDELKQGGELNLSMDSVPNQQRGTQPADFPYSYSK
Nature of the series: Inhibition of Bacteroides thetaiotaomicron GH92 alpha-mannosidase 2199 assessed as reduction of mannose release using 4NP-mannopyranoside substrate. The method in brief:
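Recombinant enzymes expressed in E. coli. Bt3990 was purified by IMAC, anion exchange and size exclusion; Bt2199 by IMAC only. Ki was measured with at least five inhibitor concentrations at a substrate concentration ≪ Km for each enzyme. Ki was taken as the x-axis intercept of a plot of […] against inhibitor concentration.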

Substrate in series [2]: O=[N+]([O-])c1ccc(O[C@H]2O[C@H](CO)[C@@H](O)[C@H](O)[C@@H]2O)cc1
Briefly: Ratio of Kcat to Km for Bacteroides thetaiotaomicron GH92 alpha-mannosidase GH92 alpha-mannosidase 3773 assessed as mannose release after 16 hrs by HPLC.

Substrate in series [3]: O=[N+]([O-])c1ccc(O[C@H]2O[C@H](CO)[C@@H](O)[C@H](O)[C@@H]2O)cc1
Briefly: Activity of Bacteroides thetaiotaomicron GH92 alpha-mannosidase GH92 alpha-mannosidase 3773 assessed as mannose release after 16 hrs by HPLC.

Substrate in series [4]: O=[N+]([O-])c1ccc(O[C@H]2O[C@H](CO)[C@@H](O)[C@H](O)[C@@H]2O)cc1
Nature of the series: Ratio of Kcat to Km for Bacteroides thetaiotaomicron GH92 alpha-mannosidase GH92 alpha-mannosidase 2111 assessed as mannose release after 16 hrs by HPLC.

Substrate in series [5]: O=[N+]([O-])c1ccc(O[C@H]2O[C@H](CO)[C@@H](O)[C@H](O)[C@@H]2O)cc1
Nature of the series: Activity of Bacteroides thetaiotaomicron GH92 alpha-mannosidase GH92 alpha-mannosidase 2111 assessed as mannose release after 16 hrs by HPLC.

Substrate in series [6]: O=[N+]([O-])c1ccc(O[C@H]2O[C@H](CO)[C@@H](O)[C@H](O)[C@@H]2O)cc1
Briefly: Ratio of Kcat to Km for Bacteroides thetaiotaomicron GH92 alpha-mannosidase GH92 alpha-mannosidase 3527 assessed as mannose release after 16 hrs by HPLC.

Substrate in series [7]: O=[N+]([O-])c1ccc(O[C@H]2O[C@H](CO)[C@@H](O)[C@H](O)[C@@H]2O)cc1
Nature of the series: Activity of Bacteroides thetaiotaomicron GH92 alpha-mannosidase GH92 alpha-mannosidase 3527 assessed as mannose release after 16 hrs by HPLC.

Substrate in series [8]: O=[N+]([O-])c1ccc(O[C@H]2O[C@H](CO)[C@@H](O)[C@H](O)[C@@H]2O)cc1
Nature of the series: Activity of Bacteroides thetaiotaomicron GH92 alpha-mannosidase GH92 alpha-mannosidase 2629 assessed as mannose release after 16 hrs by HPLC.

Substrate in series [9]: O=[N+]([O-])c1ccc(O[C@H]2O[C@H](CO)[C@@H](O)[C@H](O)[C@@H]2O)cc1
Nature of the series: Ratio of Kcat to Km for Bacteroides thetaiotaomicron GH92 alpha-mannosidase GH92 alpha-mannosidase 2629 assessed as mannose release after 16 hrs by HPLC.

Substrate in series [10]: O=[N+]([O-])c1ccc(O[C@H]2O[C@H](CO)[C@@H](O)[C@H](O)[C@@H]2O)cc1
Briefly: Ratio of Kcat to Km for Bacteroides thetaiotaomicron GH92 alpha-mannosidase GH92 alpha-mannosidase 1769 assessed as mannose release after 16 hrs by HPLC.

Substrate in series [11]: O=[N+]([O-])c1ccc(O[C@H]2O[C@H](CO)[C@@H](O)[C@H](O)[C@@H]2O)cc1
Briefly: Activity of Bacteroides thetaiotaomicron GH92 alpha-mannosidase GH92 alpha-mannosidase 1769 assessed as mannose release after 16 hrs by HPLC.

Broadly, the Ki is a dissociation constant, usually derived from enzyme kinetics or from competition with a known ligand. For `O=C1N[C@@H]2[C@@H](O)[C@@H](O)[C@H](O)[C@@H](CO)N2C1=O` [KIFUNENSINE], the Ki in [1] came out at 230 µM.

B1: Alpha-1,2-mannosidase, putative (BT_3773) (Bacteroides thetaiotaomicron), Q8A193 (protein)
chain: MNAFKLLMAASCFLGLATSGVAKQDYSKSEGLLQYVDPYIGSGFHGHVFVGTSVPYGMVQLGPNNIHKGWDWCSGYHYSDSILIGFSHTHLSGTGCTDLGDILIMPLNEIRTPRGNQDDIRDGYASKYSHDNEIARPEYYSLILDRYNIKAELTATDRVGFHRYTYPEGKPVSILIDLREGNGSNAYDSYIRKVDDYTVEGYRYVRGWSPSRKVYFVLKSDQKIEKFTAYDDNTPKLWDQLKVESVKSVLTFGNVKEVKIKVAISSVSCDNAAMNLQAELSHWDFDKVVKMSSDRWNKQLDKMTVESDDEAAKRVFYTAHYHTMIAPTLYCDVNGEYRGMNDMIYTDPKKANYTTLSLWDTYRALNPLMTIIQPEMVDNVINSMLSIYRQQDKLPIWPLMSGETNCMPGYSSVPVIADAYLKGFTGFDAEEALTAMKATATYEGQNGVPYVMAKGYIPADKIHEATSIAMEYAVDDWGIAAMAQKMGKTADYETFSKRAHYYKNYFDSSIHFIRPKLEDGSWRTPYDPARSIHGVGDFCEGNGWQYTFFAPQDPYGLISLFGGDKPFTSKLDSFFTNNDSMGEGASSDITGLIGQYAHGNEPSHHIAYLYTYAGEQWKTAEKVRFIMSDFYTDQPDGIIGNEDCGQMSAWYLLSAMGFYQVNPSDGVFAFGSPRFKKIEVKVRGGKVFTVEAPNNSKDNIYIQKVYLNGKPYHKSYITYDDIINGSTLKFEMGKKPAKNFGKASANRPIVLNK
Regarding B1, the kcat/Km entry in series [2] was “Not Active”. Moreover, in series [3], the Km entry was “Not Active” and the kcat result is given as “Not Active”.

B2: Alpha-1,2-mannosidase (BT_2111) (Bacteroides thetaiotaomicron), Q8A5X5 (protein)
chain: MKRIPLSLFTFLFLLSGLCAAPTKTVWQIGEKNHSASELALSPDKYKEFLANDFGWEDRFYIIGLSSPQKDFPYVLPGPADHWGGTSYTAGIRTHVLNILFGMKEVPETDSWKLIIDLLDTHHELPALFKITINGKSWKYALPKGSGKSIDGDYSQIKPHTIEIPLNSGVIRKGSNSIALTSLEGSWILFDDIRLMGPDNAELNEVNKSVYLRDVKAADFQTTSPVAQPLLVDIEHLSGHPLLEVKVDGKKILEQRLEKGRYILEAPMPVVKSPKTSHYIISADGAILDKGMIRRAPHNTITLADYIDTRMGTAHSRWMIAPGTWMPFSMVKLSPDNQDSGWQSGYDPSFESIGTFSHIHEWTMAGLGIMPANGPLKTEIGSQSSLVKDANSYRSAIDKTSEETKVGYYKVDLTDYQIKAELTATSRCGFQRYTYPQDKDARVMIDLKIPSEYDYQIVEGSVKQTGARRIEGFSKQLSKNVWSADADQNYTIYFVIEFNKDIKKFGGWHDHTLWETDTMTAHYPQRFGCYAEFDTTDHPEVMVRSGISYVDMAGASNNLSNEITEPFGWNFEAVHKHQSDSWNNILNRVRIYSNDYREKVRFYTNLYRAFCRNTFSDADRRWVDAAGNIQKLDDPDAVALGCDAFWNTFWNLNQVWNLIAPEWSSRWVKSQLAMYDANGWLAKGPSGMKYIPVMVGEHEIPLLVSTYQMGIRNYDAEKMFRAIVKMQTTPAQRVANGFAGNRDLETYLQHQYVPADKGRFSNTLEYSYDDWTVSQLAKALGKEEYYRTFSNRGNWWKNAINPATGYAQMRYSNGEWEKNFDPFKSGANHHYVEGNAWQLTFFVPQNVPALTEIIGKELFIDRLSWGFKASEPWRYNAPGDQYWDFPVVQGNQQSMHFAFLFNWAGQPWQTQRWSRSIIDRYYGFDTSNAYLGDEDQGQMSAWFVMAALGLFQTDGGCNAEPVYELGSPLFEKIKIDLGKHFGRGKQFIIKASNTSRENKYIQSAKLNGKKLNSFKFPAKELLKGGTLELEMGDRPNKNWGIK
For B2, the kcat/Km result in [4] was “Not Active”. Further, in [5], the Km entry is reported as “Not Active” and the kcat result is “Not Active”.

B3: Alpha-1,2-mannosidase (BT_3527) (Bacteroides thetaiotaomicron), Q8A1Y1 (protein)
chain: MKKLALLAFTLFSAWNMDAKTITGPVDYVSPLVGTQSKHALSTGNTYPAIALPWGMNFWVPQTGKMGDGWAYTYDADKIRGFKQTHQPSPWINDYGQFSIMPITGKAVFDQDQRASWFSHKAETATPYYYKVYLADHDVVTEIAPTERAAAFRFTFPENDHSYVVVDAFDNGSFVKVIPSENKIIGYTTKNSGGVPANFKNYFVLEFDKPFTYTAAVANGNIDTNKLEANDKHAGALIGFKTRKGEQVNVRVASSFISPEQAELNLKELGKDNIDQIAAKGRKVWNDVLGRIEVEDDDIDHLRTFYSCLYRSVLFPRSFYEIDAKGDIVHYSPYNGEVLPGYMFTDTGFWDTFRCLFPFLNLMYPSMNMKMQEGLVNTYKESGFLPEWASPGHRGCMVGNNSASVVADAYLKGLKGYDIETLWEAVKHGANAVHPQVSSTGRLGYDYYNKLGYVPYNVGINENAARTLEYAYNDWCIYQLGKALNKPKKEIEIFAKRAMNYKNLYDPEHKLMRGKNEDGKFQSPFNPLKWGDAFTEGNSWHYTWSVFHDPQGLIDLMGGKDGFNQMMDSVFILPPVFDDSYYGGVIHEIREMQIMNMGNYAHGNQPIQHMLYMYNYSGQPWKAQHWIREVMDKLYTPAPDGYCGDEDNGQTSAWYVFSAMGFYPVCPGTDEYILGTPYFKQMKLHLENGKTVTISAPNNGDDKRYISSMTLNGKDHTKNYVTHEDLMNGASITFKMDSKPNEQRGTKETDFPYSFSNEFKKKK
As to B3, the kcat/Km result in series [6] is given as “Not Active”. For the same molecule, in series [7], the Km entry was “Not Active” and the kcat entry is recorded as “Not Active”.

B4: Alpha-1,2-mannosidase (BT_2629) (Bacteroides thetaiotaomicron), Q8A4H0 (protein)
chain: MKTHFSFKHLLFLGGAVLYSLQSSAVKNPVDYVSTLIGTQSKFELSTGNTYPATALPWGMNFWTPQTGKMGDGWAYTYDADKIRGFKQTHQPSPWMNDYGQFAIMPITGGLVFDQDRRASWFSHKAEVAKPYYYKVYLADHDVTTELAPTERAVMFRFTYPETKNAYVIVDAFDKGSYVKVIPEENKIIGYSTKNSGGVPENFKNYFVIQFDKPFTFVSTVFENNILPNETEAKGNHTGAVIGFATKKGEIVHARVASSFISPEQAELNLKELGKNSFDQLVANGREIWNREMSKIEIEDDNIDNLRTFYSCLYRSMLFPRSFYEIDAKGQVMHYSPYNGEVRPGYMFTDTGFWDTFRCLFPFLNLMYPSMNQKMQEGLVNTYKESGFLPEWASPGHRDCMVGNNSASVVADAYIKGLRGYDIETLWEALKHGANAHLRGTASGRLGYESYNQLGYVANNIGIGQNVARTLEYAYNDWAIYTLGKKLGKPENEIDIYKKHALNYKNVYHPERKLMVGKDNKGVFNPNFDAVDWSGEFCEGNSWHWSFCVFHDPQGLINLMGGKKEFNAMMDSVFVISGKLGMESRGMIHEMREMQVMNMGQYAHGNQPIQHMVYLYNYSSEPWKAQYWIREIMNKLYTAGPDGYCGDEDNGQTSAWYVFSALGFYPVCPGTDEYIIGTPLFKSAKLHLENGKTITIKADNNQLDNRYIKEMKVNGKSQTRNFLTHDQLIKGANIQFQMSPVPNKQRGTTEKDVPYSLSFE
With B4, in series [8], the Km entry was “Not Active” and the kcat entry is “Not Active”. Also, the kcat/Km entry in series [9] was “Not Active”.

B5: Alpha-1,2-mannosidase (BT_1769) (Bacteroides thetaiotaomicron), Q8A6V7 (protein)
chain: MKLTHILASAAIISTLSACNGSLQTADRTPVDYVNPYIGNISHLLVPTFPTIQLPNSMLRVYPERADYTSELLKGLPLIVTNHRERSAFNFSPYQGEKLRPVITYNYDNEHITPYSFDVELDDNRMKAEYALSHQSAIYRITYEADKPAYLIVNSRNGSIHANENFISGRQQLNDNTNVYVYIEAQEKPISAGILENGTIETSKDNAEGANACAAWRFADGTTTVNLRYGISFISEEQAEKNLHRELKDYNIKALAEAGRQIWNETLGRIQVEGGTEDDKTVFYSSFYRTFERPICMSEGGRYFSAFDGKVHEDNGTPFYTDDWIWDTYRAAHPLRTLIDQQKEEDIIASYLRMAEQMGNMWMPTFPEVTGDTRRMNSNHAVATVADALAKGLKVDTAKAYEACRKGIEEKTLAPWSGAPAGWLDNFYRENGYIPALRVDEPENDPNVHPFEKRQPVAVTLGTSYDQWCLSRIAQALNKKEEAEYYLKCSYNYRNLYNKETAFFHPKDKEGQWIEPFDYRFPGGMGAREYYGENNGWVYRWDVPHNVADLISLMGGNEQFIANLDRTFTEPLGRSKYAFYAKLPDHTGNVGQFSMANEPSLHVPYLYNYAGQPWKTQKRIRQMLKTWFRNDLMGIPGDEDGGGMTSFVVFSSLGFYPVTPGLPAYTIGSPLFTDAKIRLSNGAVFEIEAKNASTDNKYIQSATLNGKEWNKSWFSHDDLMSGGKLVLVMGNKPNKTWASGAEDVPPSLEIK
B5: in [10], the kcat/Km entry is reported as “Not Active”. In series [11], the Km result was “Not Active” and the kcat entry is “Not Active”.

The values above are taken from ChEMBL document CHEMBL1250451, “Mechanistic insights into a Ca2+-dependent family of alpha-mannosidases in a human gut symbiont” (Nat Chem Biol, 2010).
